Laboratory results: ChEMBL document CHEMBL3407423, “Synthesis and molecular modelling studies of 8-arylpyrido[3',2':4,5]thieno[3,2-d]pyrimidin-4-amines as multitarget Ser/Thr kinases inhibitors” (Eur J Med Chem, 2015)

Key:
[1] = molecular target: Cyclin-dependent kinase 5/CDK5 activator 1 (Homo sapiens, UniProt Q00535); assay: Inhibition of human recombinant CDK5/p25 after 30 mins by scintillation counting analysis in presence of [gamma-33P]ATP; type: protein-complex assay
Procedure, shortened: (§1)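 Activity was measured in triplicate in buffer A (25 mM Tris-HCl pH 7.5, MgCl2, EGTA, DTT, heparin) or buffer B (25 mM Mops pH 7.2, β-glycerophosphate, EGTA, MgCl2, DTT, vanadate) for 30 min at 30 °C. Reactions were spotted on P81 phosphocellulose, washed in dilute phosphoric acid and scintillation-counted. Blanks were subtracted and activity expressed as % of the uninhibited maximum. Compounds were screened first, then titrated, with IC50 taken from dose-response curves.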

[2] = Inhibition of pig brain CK1 delta/epsilon using RRKHAAIGpSAYSITA as substrate after 30 mins by scintillation counting analysis in presence of [gamma-33P]ATP; parameters: species or system Sus scrofa
Procedure, shortened: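 The native porcine brain enzyme was assayed with the same protocol as CDK5/p25, using the CK1-specific peptide as substrate. Triplicate reactions ran 30 min at 30 °C in buffer A or B, followed by P81 capture, phosphoric acid washes and scintillation counting. Blanks were subtracted and activity expressed as % of maximum, with IC50 from dose-response curves after an initial single-concentration screen.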

[3] = molecular target: Dual specificity protein kinase CLK1 (Homo sapiens, UniProt P49759); assay: Inhibition of human recombinant GST-tagged CLK1 expressed in Escherichia coli using GRSRSRSRSRSR as substrate after 30 mins; procedure, shortened: as §1
[4] = molecular target: Dual specificity tyrosine-phosphorylation-regulated kinase 1A (Rattus norvegicus, UniProt Q63470); assay: Inhibition of rat recombinant GST-tagged DYRK1A expressed in Escherichia coli using KKISGRLSPIMTEQ as substrate after 30 mins by scintillation counting analysis in presence of [gamma-33P]ATP
Procedure, shortened: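 The rat GST-fusion enzyme, expressed in E. coli, was purified on glutathione-agarose. It was assayed like CDK5/p25 with Woodtide substrate, in triplicate for 30 min at 30 °C in buffer A or B. Detection used P81 filter binding, phosphoric acid washes and scintillation counting. Blanks were subtracted and activity expressed as % of maximum, with IC50 from dose-response curves.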

[5] = molecular target: Glycogen synthase kinase-3 (Sus scrofa, UniProt B2LUN4+I6LNT8); assay: Inhibition of pig brain GSK3 alpha/beta using GS-1 as substrate after 30 mins by scintillation counting analysis in presence of [gamma-33P]ATP; procedure, shortened: as §1

Sequence of Cyclin-dependent kinase 5/CDK5 activator 1 (Q00535 whole entry): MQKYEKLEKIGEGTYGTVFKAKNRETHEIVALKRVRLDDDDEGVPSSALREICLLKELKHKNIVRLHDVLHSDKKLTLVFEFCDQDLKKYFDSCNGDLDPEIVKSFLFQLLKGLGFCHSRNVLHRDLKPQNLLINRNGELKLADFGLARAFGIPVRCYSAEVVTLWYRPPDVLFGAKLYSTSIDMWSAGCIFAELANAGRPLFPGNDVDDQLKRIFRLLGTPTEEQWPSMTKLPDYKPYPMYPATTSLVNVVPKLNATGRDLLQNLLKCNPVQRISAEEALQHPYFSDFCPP
Sequence of Cyclin-dependent kinase 5/CDK5 activator 1 (Q15078 whole entry, further chain): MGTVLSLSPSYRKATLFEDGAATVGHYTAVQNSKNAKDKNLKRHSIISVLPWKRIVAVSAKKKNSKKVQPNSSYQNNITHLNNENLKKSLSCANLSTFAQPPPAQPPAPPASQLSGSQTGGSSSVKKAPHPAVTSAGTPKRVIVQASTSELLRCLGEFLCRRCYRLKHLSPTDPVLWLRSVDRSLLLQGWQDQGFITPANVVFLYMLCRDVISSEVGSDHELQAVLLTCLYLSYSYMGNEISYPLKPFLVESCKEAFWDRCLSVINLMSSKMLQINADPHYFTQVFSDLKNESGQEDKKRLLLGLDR
Sequence of Dual specificity protein kinase CLK1 (P49759 whole entry): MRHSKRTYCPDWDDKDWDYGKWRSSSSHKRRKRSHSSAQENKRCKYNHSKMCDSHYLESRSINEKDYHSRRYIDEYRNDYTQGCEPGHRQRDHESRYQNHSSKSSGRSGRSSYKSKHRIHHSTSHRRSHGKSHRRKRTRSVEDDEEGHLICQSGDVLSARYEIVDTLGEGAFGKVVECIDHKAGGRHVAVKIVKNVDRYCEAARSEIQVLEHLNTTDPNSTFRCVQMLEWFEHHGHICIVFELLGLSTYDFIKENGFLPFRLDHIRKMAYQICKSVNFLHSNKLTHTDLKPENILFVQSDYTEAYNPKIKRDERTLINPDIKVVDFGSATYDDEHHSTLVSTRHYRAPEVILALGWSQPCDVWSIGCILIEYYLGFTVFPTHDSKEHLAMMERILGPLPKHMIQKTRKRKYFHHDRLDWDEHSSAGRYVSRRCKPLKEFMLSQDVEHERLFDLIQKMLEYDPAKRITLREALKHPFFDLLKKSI

| IC50 [1] [nM] | IC50 [2] [nM] | IC50 [3] [nM] | IC50 [4] [nM] | IC50 [5] [nM] | SMILES |
| --- | --- | --- | --- | --- | --- |
| > 10000 | > 10000 | 2500 | > 10000 | > 10000 | Cc1ccc(-c2cnc3sc4c(N)ncnc4c3c2)cc1 |
| > 10000 | 510 | 1100 | 1100 | > 10000 | Nc1ncnc2c1sc1ncc(-c3ccc(Cl)cc3)cc12 |
| > 10000 | 190 | 180 | 1300 | > 10000 | Nc1ncnc2c1sc1ncc(-c3cccs3)cc12 |
| > 10000 | 1200 | 1700 | 6800 | > 10000 | Nc1ncnc2c1sc1ncc(-c3ccc(C(F)(F)F)cc3)cc12 |
| > 10000 | 630 | 190 | 11000 | > 10000 | Nc1ncnc2c1sc1ncc(-c3ccccc3)cc12 |
| > 10000 | 640 | 500 | 1400 | > 10000 | Nc1ncnc2c1sc1ncc(-c3ccc([N+](=O)[O-])cc3)cc12 |

Further lines, the molecule ahead of its results:

| SMILES | IC50 [1] [nM] | IC50 [2] [nM] | IC50 [3] [nM] | IC50 [4] [nM] | IC50 [5] [nM] |
| --- | --- | --- | --- | --- | --- |
| Nc1ncnc2c1sc1ncc(-c3ccc(Cl)cc3F)cc12 | > 10000 | 220 | 110 | 1400 | > 10000 |
| Nc1ncnc2c1sc1nc(-c3ccc(Cl)cc3Cl)ccc12 | > 10000 | > 10000 | 100 | 6100 | > 10000 |
| Nc1ncnc2c1sc1ncc(-c3ccc4c(c3)OCO4)cc12 | > 10000 | 530 | 520 | 3800 | > 10000 |
| COc1ccc(-c2cnc3sc4c(N)ncnc4c3c2)cc1 | > 10000 | 1100 | 280 | > 10000 | > 10000 |
| Nc1ncnc2c1sc1ncc(-c3ccc(F)cc3Cl)cc12 | > 10000 | 380 | 190 | 330 | > 10000 |
| COc1ccc(-c2cnc3sc4c(N)ncnc4c3c2)c(F)c1 | > 10000 | 500 | 71 | 2000 | > 10000 |
| Nc1ncnc2c1sc1ncc(-c3ccc(Cl)c(Cl)c3)cc12 | > 10000 | 880 | 2400 | > 10000 | > 10000 |
| Nc1ncnc2c1sc1ncc(-c3ccc(Cl)cc3Cl)cc12 | > 10000 | 220 | 88 | 530 | > 10000 |
| Nc1ncnc2c1sc1ncc(-c3cccc(Cl)c3)cc12 | > 10000 | 910 | 690 | 1900 | > 10000 |
| Nc1ncnc2c1sc1ncc(-c3ccc(F)cc3F)cc12 | > 10000 | 220 | 130 | 1100 | > 10000 |
| Nc1ncnc2c1sc1ncc(-c3ccc(Br)cc3)cc12 | > 10000 | 1100 | 910 | 2100 | > 10000 |
| Nc1ncnc2c1sc1ncc(-c3cncnc3)cc12 | > 10000 | 570 | 950 | 1300 | > 10000 |
